The source of these data is PMC9328826 (Journal of Food and Drug Analysis, 2016).

Data set [1] in a line: WST-8 cytotoxicity assay on NIH/3T3 cells. It is filed as cell-based. The settings on record: mouse, NIH/3T3 embryonic fibroblast cells. The method, boiled down: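 NIH/3T3 cells, cultured in HEPES-buffered E-MEM with 10% FBS at 37°C, 5% CO2, seeded at 2 × 10^3 cells/well. Exposed to test compound at 0.5–10 μM for 24 and 48 hours at 37°C, with 0.1% DMSO for control and cell-free blank. WST-8 added for 4 hours, then OD read at 450 nm. Viability given as % of control (n = 3); IC50 fitted from dose-response curve by Hill slope.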

For data set [2], the system named is caspase-8. The data set can be described thus: Caspase-8 activity, FAM-LETD-FMK fluorescence probe. It is filed as cell-based, human. The following applies: HeLa, 24 hours; Compound 1 at 3 μM. The method, boiled down: (§1)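 HeLa cells grown in E-MEM with 4.2 mM HEPES, 10% FBS, penicillin/streptomycin, 37°C, 5% CO2. 3 × 10^6 cells exposed to test compound at 3 μM for 24 hours, harvested, labelled 1 hour at 37°C with FAM-FLICA probe (DEVD-FMK caspase-3/7, LETD-FMK caspase-8, LEHD-FMK caspase-9), washed. Fluorescence at ex 485/em 530 nm on a plate reader, given as n-fold over control. Mean ± SD; Duncan test.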

Data set [3] relates to caspase-9. The data set can be described thus: Caspase-9 activity, FAM-LEHD-FMK fluorescence probe. Format: cell-based, human. The following applies: HeLa, 24 hours; Compound 1 at 3 μM. An outline of the steps: as §1
Data set [4] deals with caspase-3/7. The data set is described as follows: Caspase-3/7 activity, FAM-DEVD-FMK fluorescence probe. The settings on record: HeLa, 24 hours; Compound 1 at 3 μM. Format: cell-based, human. An outline of the steps:
as §1

Data set [5] deals with mitochondria membrane potential of HeLa cells. The data set can be described thus: JC-1 assay of mitochondria membrane potential. The settings on record: 10 μM, 48 hours, untreated cells 294. It is filed as cell-based, human. An outline of the steps: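 5 × 10^5 HeLa cells exposed to test compound at 3 μM for 24 and 48 hours, or to a reference drug at 10 μM. Stained with JC-1 for 30 minutes at 37°C, then washed. Green signal read at ex 485/em 530 nm on a plate reader. Red fluorescence (ex 520/em 595 nm) imaged by microscopy at ×400, with intensity quantified from the images. Mean ± SD; Duncan test.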

Data set [6] has as its system K562/ADM cell line. The following applies: read-out: IC50, cytotoxic activity on K562/ADM cell line; 72 hours ref 11; cited from earlier work.
Data set [7] relates to HT-29 cell line. The settings on record: read-out: IC50, cytotoxic activity on HT-29 cell line; 72 hours ref 19; cited from earlier work.

Take `C=C1C(=O)O[C@H]2[C@H]1[C@H](OC(=O)[C@@]1(C)O[C@H]1C)[C@@H](OC(C)=O)/C(C(=O)OC)=C\CC[C@@]1(C)O[C@H]21` [Compound 3, Enhydrin]: in data set [1], the IC50 at 24 h turned out to be 2.7 µM and the IC50 at 48 h came to 1.53 µM.
`C=C1C(=O)O[C@@H]2/C=C(\C)CC/C=C(/C(=O)OC)[C@H](OC(C)=O)[C@@H](OC(=O)[C@]3(C)O[C@@H]3C)[C@@H]12` [Compound 4, Uvedalin]: in data set [1], the IC50 at 24 h is 5.29 µM and the IC50 at 48 h worked out at 2.66 µM. Also, the “increase of caspase-8 activity against control” value in data set [2] was 1.47 fold. For the same molecule, the “increase of caspase-9 activity against control” value in data set [3] was 3.17 fold. The “increase of caspase-3/7 activity against control” value in data set [4] stood at 2.34 fold.
`COc1cc([C@@H]2c3cc4c(cc3[C@@H](O[C@@H]3O[C@@H]5CO[C@@H](C)O[C@H]5[C@H](O)[C@H]3O)[C@H]3COC(=O)[C@H]23)OCO4)cc(OC)c1O` [Etoposide]: in data set [1], the IC50 at 24 h amounted to 7.43 µM and the IC50 at 48 h stood at 0.82 µM. The “increase of caspase-8 activity against control” value in data set [2] is on record as 3.18 fold. Further, the “increase of caspase-9 activity against control” value in data set [3] was determined as 3.96 fold. For the same molecule, the “increase of caspase-3/7 activity against control” value in data set [4] is reported as 3.88 fold. In addition, in data set [5], the “red fluorescence intensity (RFI), JC-1” value is listed as 17.56.
Regarding `CO[C@@]12[C@H](COC(N)=O)C3=C(C(=O)C(C)=C(N)C3=O)N1C[C@@H]1N[C@@H]12` [Mitomycin C], in data set [1], the IC50 at 24 h is 4.43 µM and the IC50 at 48 h is 1.26 µM.
In data set [1], `C=C1C(=O)O[C@H]2[C@H]1CC/C(C)=C/CC[C@@]1(C)O[C@@H]21` [Parthenolide] registered an IC50 at 24 h of 12.3 µM and an IC50 at 48 h of 8.95 µM.
The like results for `CC(=O)O[C@H]1C(=O)[C@@]2(C)[C@H]([C@H](OC(=O)c3ccccc3)[C@]3(O)C[C@H](OC(=O)[C@H](O)[C@@H](NC(=O)c4ccccc4)c4ccccc4)C(C)=C1C3(C)C)[C@]1(OC(C)=O)CO[C@@H]1C[C@@H]2O` [Taxol] were, in that order, 0.39 µM and 0.12 µM.
Take `C=C1CC[C@H]2C(OC(=O)[C@@H]2C)[C@H]2[C@@H]1CC(=O)[C@@H]2CC=C1CC[C@H]2C(=C)[C@H](O)C[C@@H]3[C@H](OC(=O)[C@H]3C)[C@@H]12` (stereo partly drawn) [biguaiascorzolide A]: the IC50 in data set [6] is 39.8 µM.
Consider rufescenolide C, for which, in data set [7], the IC50 was 0.15 µM.
